Results taken from ChEMBL document CHEMBL2016446, “Trivalent ultrashort lipopeptides are potent pH dependent antifungal agents” (J Med Chem, 2012).
Converted amounts (≈) assume the structure as drawn. The source made the active and inactive calls. The rule behind the calls is not given here.

Assays:
[1] = test system: Aspergillus fumigatus; assay: Antifungal activity against Aspergillus fumigatus Af293 infected in immunocompromized ICR mouse assessed as survival rate at 4.5 mg/kg, at pH 5.5 it administered on day 1, 4, 7 and 11 monitored for 28 days relative to control; type: functional; details: route endotracheal
Procedure, shortened: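 Six-week-old female ICR mice immunocompromised with cortisone acetate (150 mg/kg in PBS/0.1% Tween 80, s.c.) 4 days before treatment, on day of first treatment, and 2 and 4 days after. A. fumigatus lung infection on day 1. Lipopeptide given i.t. at 4.5 mg/kg (50 μL, pH 5.5) on days 1, 4, 7 and 11. Controls: saline, amphotericin B 1 mg/kg i.p. Survival followed 28 days; n = 9–10.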

[2] = test system: Candida albicans; assay: Antifungal activity against Candida albicans ATCC 10231 after 48 hrs at pH 5.5; type: functional; details: ATCC 10231, 48 h
Procedure, shortened: (§1)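 The method followed CLSI M38-A2 (Aspergillus) or M27-A3. Medium was RPMI 1640 with 0.165 M MOPS and L-glutamine, without NaHCO3, at pH 5.5 or 7.5. Inoculum of 2 × 10^3 CFU/mL was mixed 1:1 with serial 2-fold peptide dilutions. Incubation was at 35 °C: 48 h for A. fumigatus and C. albicans, 72 h for C. neoformans. MIC was read by eye as no growth. Values are averages of duplicates.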

[3] = test system: Aspergillus fumigatus; assay: Antifungal activity against Aspergillus fumigatus ATCC 26430 after 48 hrs at pH 5.5; type: functional; details: ATCC 26430, 48 h; procedure, shortened: as §1
[4] = test system: Cryptococcus neoformans; assay: Antifungal activity against Cryptococcus neoformans ATCC MYA422 after 72 hrs at pH 7.5; type: functional; details: ATCC MYA422, 72 h; procedure, shortened: as §1
[5] = test system: Candida albicans; assay: Antifungal activity against Candida albicans ATCC 10231 after 48 hrs at pH 7.5; type: functional; details: ATCC 10231, 48 h; procedure, shortened: as §1
[6] = test system: Cryptococcus neoformans; assay: Antifungal activity against Cryptococcus neoformans ATCC MYA422 after 72 hrs at pH 5.5; type: functional; details: ATCC MYA422, 72 h; procedure, shortened: as §1
[7] = test system: Aspergillus fumigatus; assay: Antifungal activity against Aspergillus fumigatus ATCC 26430 after 48 hrs at pH 7.5; type: functional; details: ATCC 26430, 48 h; procedure, shortened: as §1
[8] = test system: Escherichia coli; assay: Antibacterial activity against Escherichia coli ATCC D21 after 18 to 20 hrs at pH 7.5; type: functional, organism-based
Procedure, shortened: (§2)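 Broth microdilution in LB: bacterial suspension at 10^6 CFU/mL mixed 1:1 with serial 2-fold peptide dilutions, made from a 1 mg/mL aqueous stock. Strains were E. coli ATCC D21 and S. aureus ATCC 6538P. MIC was the lowest concentration with no growth after 18–20 h. Values are averages of duplicate experiments.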

[9] = test system: Staphylococcus aureus; assay: Antibacterial activity against Staphylococcus aureus ATCC 6538P after 18 to 20 hrs at pH 7.5; type: functional, organism-based; procedure, shortened: as §2
[10] = test system: Aspergillus fumigatus; assay: Induction of membrane depolarization in Aspergillus fumigatus at 1.56 to 100 uM at pH 7.5 by DiSC3(5)-based fluorescence assay; type: functional, organism-based
Procedure, shortened: (§3)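 A. fumigatus was pregrown 20 h at 35 °C from 2 × 10^3 CFU/mL in RPMI/MOPS (pH 7.4 or 5.5). Cells were loaded with DiSC3(5) at 0.2 μM final in sodium phosphate buffer (pH 5.5 or 7.5) for 15 min. Peptides were added at 1.56–100 μM final, and fluorescence (ex 640/em 660 nm) was read after 1 h.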

[11] = test system: Staphylococcus aureus; assay: Antibacterial activity against Staphylococcus aureus ATCC 6538P after 18 to 20 hrs at pH 5.5; type: functional, organism-based; procedure, shortened: as §2
[12] = test system: Aspergillus fumigatus; assay: Induction of membrane damage in Aspergillus fumigatus at 1.56 to 100 uM at pH 7.5 by Sytox green-based fluorescence assay; type: functional, organism-based
Procedure, shortened: (§4)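 A. fumigatus at 2 × 10^3 CFU/mL in RPMI/MOPS (pH 7.4 or 5.5) was grown 20 h at 35 °C. Sytox green was added at 0.2 μM final in sodium phosphate buffer (pH 5.5 or 7.5) for 15 min. Peptides were then added at 100–1.56 μM final. Fluorescence (ex 485/em 530 nm) was read after 1 h.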

[13] = test system: Escherichia coli; assay: Antibacterial activity against Escherichia coli ATCC D21 after 18 to 20 hrs at pH 5.5; type: functional, organism-based; procedure, shortened: as §2
[14] = test system: Aspergillus fumigatus; assay: Induction of membrane damage in Aspergillus fumigatus at 1.56 to 100 uM at pH 5.5 by Sytox green-based fluorescence assay; type: functional, organism-based; procedure, shortened: as §4
[15] = test system: Aspergillus fumigatus; assay: Induction of membrane depolarization in Aspergillus fumigatus at 1.56 to 100 uM at pH 5.5 by DiSC3(5)-based fluorescence assay; type: functional, organism-based; procedure, shortened: as §3

MIC [2]	MIC [3]	MIC [4]	MIC [5]	MIC [6]	MIC [7]	Structure (SMILES)	survival at 4.5 mg/kg [1]	Activity [8]	Activity [9]	Activity [10]	Activity [11]	Activity [12]	Activity [13]	Activity [14]	Activity [15]
–	–	–	–	–	–	CCCCCCCCCCCCCC(=O)N[C@@H](Cc1c[nH]cn1)C(=O)N[C@@H](Cc1c[nH]cn1)C(=O)N1CCCN(C(=O)[C@H](Cc2c[nH]cn2)NC(=O)[C@H](Cc2c[nH]cn2)NC(=O)CCCCCCCCCCCCC)Cc2cc(cc(C(N)=O)c2)CN(C(=O)[C@H](Cc2c[nH]cn2)NC(=O)[C@H](Cc2c[nH]cn2)NC(=O)CCCCCCCCCCCCC)CCC1 [listing 1 of 2 here]	55%	–	–	–	–	–	–	–	–
2.7 µM (≈ 2.5 µg/mL)	1 µM (≈ 0.924 µg/mL)	0.17 µM (≈ 0.157 µg/mL)	0.33 µM (≈ 0.305 µg/mL)	1.35 µM (≈ 1.25 µg/mL)	0.17 µM (≈ 0.157 µg/mL)	C[C@@H]1[C@H](O)[C@@H](C)/C=C/C=C/C=C/C=C/C=C/C=C/C=C/[C@H](O[C@@H]2O[C@H](C)[C@@H](O)[C@H](N)[C@@H]2O)C[C@@H]2O[C@](O)(C[C@@H](O)C[C@@H](O)[C@H](O)CC[C@@H](O)C[C@@H](O)CC(=O)O[C@H]1C)C[C@H](O)[C@H]2C(=O)O [AMPHOTERICIN B]	–	–	–	–	–	–	–	–	–
100 µM (≈ 190 µg/mL)	> 100 µM	> 100 µM	> 100 µM	25 µM (≈ 47.5 µg/mL)	> 100 µM	CCCCCCCCCCCCCCCCCC(=O)N[C@@H](Cc1c[nH]cn1)C(=O)N[C@@H](Cc1c[nH]cn1)C(=O)N1CCCN(C(=O)[C@H](Cc2c[nH]cn2)NC(=O)[C@H](Cc2c[nH]cn2)NC(=O)CCCCCCCCCCCCCCCCC)Cc2cc(cc(C(N)=O)c2)CN(C(=O)[C@H](Cc2c[nH]cn2)NC(=O)[C@H](Cc2c[nH]cn2)NC(=O)CCCCCCCCCCCCCCCCC)CCC1	–	inactive	inactive	inactive	inactive	inactive	inactive	inactive	inactive
–	–	–	–	–	–	CCCCCCCCCCCCCC(=O)N[C@@H](Cc1c[nH]cn1)C(=O)N[C@@H](Cc1c[nH]cn1)C(=O)N1CCCN(C(=O)[C@H](Cc2c[nH]cn2)NC(=O)[C@H](Cc2c[nH]cn2)NC(=O)CCCCCCCCCCCCC)Cc2cc(cc(C(N)=O)c2)CN(C(=O)[C@H](Cc2c[nH]cn2)NC(=O)[C@H](Cc2c[nH]cn2)NC(=O)CCCCCCCCCCCCC)CCC1 [listing 2 of 2 here]	–	inactive	inactive	Active	inactive	inactive	inactive	inactive	Active
